Results on 167 variants are retold here after the RNAGym collection of RNA variant scans (doi:10.1126/science.aae0568).

Fewer inactive variants are shown than the library holds.

The chains are these.
B1: tRNA (parent)
chain: GUUCCGUUGGCGUAAUGGUAACGCGUCUCCCUCCUAAGGAGAAGACUGCGGGUUCGAGUCCCGUACGGAACG

The variants in this series derive from B1. The experiment in a line: yeast fitness relative to wild type (ratio to wild type); higher = fitter; tRNA-Arg(CCU), competitive growth, 37 C, YPD. The method in brief:
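The tRNA-Arg(CCU) gene variants were made by chemical synthesis with a 3% per-site mutation rate at 69 sites and inserted at the native genomic locus of Saccharomyces cerevisiae. After pooling, the strains were competed in YPD at 37°C for 24 hours in six parallel replicates. Gene amplicons from the start population and each end population were read by 100-nucleotide paired-end sequencing, and Darwinian fitness relative to wild type was taken from genotype frequency changes. Genotypes needed ≥ 100 starting reads, and estimates < 0.5 were set to 0.5.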
Turning to C4U C55U, the yeast fitness was 0.694. With U26G G56A, the yeast fitness was determined as 0.919. Regarding C27G G38A A70U, the yeast fitness is not above 0.5. Turning to A45G G56A, the yeast fitness is 1.1.

On to C11A A21G C22G A37G, for which the yeast fitness was not above 0.5. On to A20U A43U C49A G68A, for which the yeast fitness is not above 0.5. To G23A C46A G58A belongs 0.566; to G10A U13A G67C, not above 0.5; to U35C A40C, 0.795. Consider C4U A14U A21C A45C A69U, for which the yeast fitness is not above 0.5.

For C31G C33G G67A, the yeast fitness is not above 0.5. Consider G39C A42C C62U A69C, for which the yeast fitness is not above 0.5. With U8C A15C G41A G52C the figure was not above 0.5; with A40C A42C C49G, not above 0.5; with U2G C31U U64G A65U, not above 0.5. On to C5A G10C C22U A43G G58C C66G, for which the yeast fitness was not above 0.5.

In the case of C24U A65G, the yeast fitness was 0.924. In the case of C30G U32A C66U, the yeast fitness was not above 0.5. To C30A A36U A42G C60U A69C belongs not above 0.5; to U16A G67U, 0.85. To C11A A14G A20U C22G C24U G48C G52A belongs 0.57; to C30G C46A A70G, 0.591.

With C29U A42U A45C, the yeast fitness is 0.51. Turning to C11G A36C A45G A57C C61G, the yeast fitness was not above 0.5. To C27U C33U belongs 0.664; to G9C U35C C46U, 0.601; to U28A C46U A70G, 0.634. To G9A C11A G38C C60G belongs not above 0.5.

On to U7G C22U G51C G58A, for which the yeast fitness is not above 0.5. With A20G C22G C27G C30U C31G G51C G63A A65G the figure was not above 0.5; with C33U G41A C49U C61G, not above 0.5.

Regarding U19A C27A C31A A57C, the yeast fitness stood at 0.799. With A42C G63C, the yeast fitness is 0.681. For G6A C30A C31G G39C, the yeast fitness worked out at 0.534. With A15C U16A C31G C34U A69U, the yeast fitness was not above 0.5. With C11U A21U G39C C55U the figure was not above 0.5. With G10A U53C, the yeast fitness came out at 0.608. To U7A A42G belongs 0.655; to U3A C5A G6C A15G U16A C49G, not above 0.5; to A37C C55G A69C, not above 0.5. For the variant C4G U13G C66U, the yeast fitness is 0.564. With U2C C27G U28A C61U, the yeast fitness is not above 0.5. To A15G G17A C30A belongs 0.529. Turning to A14G G48C G67C, the yeast fitness is not above 0.5.

Turning to C33G G39U A69C, the yeast fitness was not above 0.5. With U19C C30U C55G G58C the figure was 0.533; with C5G A21G U32C A65U G68A, 0.507; with C5A C30G A36G A57U A65U, not above 0.5.

For U35G A65U, the yeast fitness was 0.606. With U2C A15C C60A the figure was not above 0.5. To U7A A21G C61G C66G belongs not above 0.5.

In the case of A37G C46G G56A, the yeast fitness is 0.624. With C22U G38C A65U C66U the figure was 0.547; with G9C C34U A43U C55A A57C, not above 0.5. With C27A A45U the figure was 0.839; with U19C G48C, 0.922. To A14G U16G C24G U26C G50C A65U belongs not above 0.5.

Consider U26G C46A A65G, for which the yeast fitness is 0.682. Take G6A G9C C46G: the yeast fitness was determined as 0.561.

As for G6A C27U A69U, the yeast fitness is 0.695.

Turning to U8G U26A C31U, the yeast fitness was 0.52. To C11U A15C A21G C24G U28A C61U belongs not above 0.5. Consider U3C A20C C46U, for which the yeast fitness stood at 1.06. G6A C11A A40G G56C: the yeast fitness is not above 0.5. To C22G A57U belongs 0.619; to C55U G56C, 0.593. With U3C G23C C66U the figure was not above 0.5; with C24A C55A A65G, not above 0.5; with C4A G12A A45U, 0.546.

Regarding C4G G6A, the yeast fitness worked out at 0.977. With C5G A37C A42U the figure was 0.533; with U7C A14G U19G C29G C49A G52C G63A, not above 0.5.

With U7C U19A C62A G67C, the yeast fitness was not above 0.5. With A20C A36C G41C G67C A69G the figure was not above 0.5. With U19C C27G U47A the figure was not above 0.5; with C4G U7A C29U, 0.504. Regarding U8G A20U A36C A65G, the yeast fitness is not above 0.5. To C22U G38C G48A belongs not above 0.5; to G56A A57U, 0.882. With C11G C30G C31G U32A G56A the figure was not above 0.5. For the variant C30U A45C G48A G58A G67U, the yeast fitness was not above 0.5. Turning to C11U C34U G38A G44C, the yeast fitness was determined as 0.541.

As to A40C C66U, the yeast fitness came to 0.895.

For C5U A37G A43C G63C, the yeast fitness is not above 0.5. As to A14C A21G, the yeast fitness came to 0.713.

For G48A G50A U54A, the yeast fitness was 0.597. Consider C5A U19C C22G C24A G39C A45C, for which the yeast fitness turned out to be 0.596. Turning to A14C C27G C46G C55G, the yeast fitness is not above 0.5. As to U7C C27A, the yeast fitness is 0.894. With A42U A65G C66G G68A, the yeast fitness is 0.551.

For the variant C4U A57U A70U, the yeast fitness amounted to 0.578. With A37G C66A the figure was 0.63; with U3C U7A, 0.772; with C4G C27A C46U G58C A70C, not above 0.5. With U16C A40G C46A the figure was 0.712; with C24U A36U C55G A57G G63C, not above 0.5.

As to C4A C22U C60U G67C, the yeast fitness was found to be 0.519.

For A21U U28C C29G C49G A70U, the yeast fitness was not above 0.5. As for C24G C46U A69U, the yeast fitness worked out at 0.595. To A15U U16A C22G C60U belongs not above 0.5; to U7C A20U A36G C62U, not above 0.5; to A15G C24U C29U C30G U35G A43U, not above 0.5.

Regarding G23A A42G A45U G63C U64C A65G, the yeast fitness was not above 0.5.

Regarding U8C U19G A45C, the yeast fitness was not above 0.5. For G6C G9C U32A G38C U47A, the yeast fitness was not above 0.5. To C22G C61A A69U belongs 0.573. To U8C G23U A42G C60A belongs not above 0.5; to C5U C24U A40C A45U, not above 0.5. With U8C G12C U32G A42U the figure was not above 0.5; with G39A U64C, 1.01; with G10A U26C A36G G56A, not above 0.5. Consider C4U G10C A21G C30A G38C C46U A70C, for which the yeast fitness is not above 0.5. To G10U G17A G25C C29A G52A belongs not above 0.5; to U8A C27A A37U A57U, not above 0.5. For the variant C27G A37U C49G, the yeast fitness is not above 0.5. With C33U C34A U53G U54A the figure was 0.588; with C34A A42U C61G A65U, not above 0.5; with A21G A40C C55A, not above 0.5. As for A20U C46U C55G, the yeast fitness was found to be 0.539. To C22G G48A belongs 0.988.

Turning to U54A A65U, the yeast fitness turned out to be 0.618. With U2A G9A C49A the figure was not above 0.5; with U2G C4U C11G G18C U32C C34U A45U A70U, not above 0.5; with G17A G18A, 0.65. Consider G41A C46G G50A C62A, for which the yeast fitness came out at 0.537. With G9C G23C the figure was 0.573; with C4A U16C G17A G56A C61U, not above 0.5; with U2A U3A U16C C24U A69U, not above 0.5. For A20G A42G G58A, the yeast fitness worked out at 0.806. To C5G C31U A36C G38A belongs 0.557; to U32A C34A, 0.648; to C27U C33G A57G, not above 0.5. As to U26C G68U, the yeast fitness amounted to 0.821. With C5G A70C the figure was 0.905.

Take C4G C27U G41C: the yeast fitness was not above 0.5. With C4U C22U C62U the figure was 0.62; with G9C G12A C29A G38A, not above 0.5. To U7C A20G A37C C60G A65U A70C belongs not above 0.5; to C5G C29G U32A A37U, not above 0.5; to C34G G39A, 0.703. To C30U C60G C61A A69G belongs not above 0.5.

With U2C G52C, the yeast fitness amounted to 0.661. To C5U C22G C29A C61A belongs not above 0.5.

As for G6A C22G A69C, the yeast fitness amounted to 0.591.

In the case of G23C G41C G68A, the yeast fitness was not above 0.5. Consider U2C A42G, for which the yeast fitness was 0.821. To A21U A43U belongs 0.901; to U3C G6A G23C C49G U53G A57G, not above 0.5. For C5G G9C A43G A69G, the yeast fitness was not above 0.5. Regarding U16C G17A C34U A42U U64A G68U, the yeast fitness was not above 0.5. With U28A C31A G51C the figure was not above 0.5. G18A G25C A43U A69C: the yeast fitness was not above 0.5. Consider C22G U32C U47C U53G, for which the yeast fitness is not above 0.5.

With A20U C27G C46G C49U, the yeast fitness was not above 0.5. Regarding C31G U35C, the yeast fitness is 0.823. With A37G G44A U64G the figure was not above 0.5. As for U28A C66U, the yeast fitness was found to be 0.796.

As to C31U G41C, the yeast fitness turned out to be 0.796.

C11A A20C U28C A37U A40C G48A: the yeast fitness is not above 0.5. With C4U U13A, the yeast fitness was determined as 1.1. As to C24U C46G U54C C62A, the yeast fitness was not above 0.5. As for U3C U7G G38C, the yeast fitness was not above 0.5. Regarding C29G A37C C60A A70G, the yeast fitness was not above 0.5.

With C5U G12A A40U G44U A45G C60A, the yeast fitness was not above 0.5.

As to G6A A15C C27A C61G A70U, the yeast fitness is 0.579. With C5A A21C C34G G52A C62G the figure was 0.565; with U7G G25A C49G, 0.542.
